Test results published in publication PMC6217710 (Pain Medicine: The Official Journal of the American Academy …, 2018).

Assays:
healthy male subjects [1] = assay: Laser-evoked potentials; format: in vivo, human
Method in brief: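 Crossover in 24 healthy CYP2D6 extensive/intermediate-metabolizer males: 4 double-blind, double-dummy single-dose periods with 6-day washouts. Back skin got topical 1% alcoholic capsaicin under occlusion for 25 min, then two CO2-laser rekindling sessions. Each session used ≥13 80-msec laser stimuli at the fixed individual pain-threshold intensity. Vertex EEG (Cz vs right mastoid, artifacts rejected) recorded predose and hourly to 8 h. Value is the N2-P2 amplitude difference vs placebo.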

healthy male subjects [2] = assay: Postlaser pain visual analog scale; format: in vivo, human; conditions: all subjects
Method in brief: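 Measured in the same capsaicin-pretreated back-skin sessions of the 4-period crossover (24 healthy males, double-blind, single doses, 6-day washout). Laser intensity was held at each subject's pain threshold, set on untreated skin during screening. After the laser stimuli, subjects rated pain on a 0–100 mm visual analog scale, expressed as %. Ratings were taken predose and hourly up to 8 h, compared against placebo.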

[3] = Plasma pharmacokinetics after single oral dose; format: in vivo; conditions: human, 150 mg
healthy male subjects [4] = assay: Safety and tolerability; format: in vivo, human
healthy male subjects [5] = conditions: previous data in healthy subjects; cited from earlier work

With `CC(C)C[C@H](CN)CC(=O)O` [Pregabalin, pregabalin] the “Difference in LEP N2-P2 PtP amplitudes” value (healthy male subjects [1]; pregabalin 150 mg single dose vs placebo, all subjects (n = 24)) was “–3.30 μV”, the “LEP N2-P2 PtP amplitude value” (healthy male subjects [1]; pregabalin 150 mg, overall, all subjects) was 26.7 μV and the “Difference in VAS pain” value (healthy male subjects [2]; pregabalin 150 mg vs placebo) was “–9.90%”. It also gave a VAS pain score (healthy male subjects [2]; pregabalin 150 mg) of 36.6%, a Tmax [3] of 1.08 h and a Cmax ([3]; mean Cmax, pregabalin 150 mg single oral dose) of 3480 ng/mL. For the same molecule, the “Subjects who reported TEAEs” value (healthy male subjects [4]; during treatment with pregabalin 150 mg) was 50%, the “Any TEAE” value (healthy male subjects [4]; pregabalin 150 mg (n = 24)) was 12 (50) No. (%) and the Dizziness (healthy male subjects [4]; pregabalin 150 mg (n = 24)) was 6 (25) No. (%). The “Drug-related TEAE” value (healthy male subjects [4]; pregabalin 150 mg (n = 24)) was 12 (50) No. (%), the Fatigue (healthy male subjects [4]; pregabalin 150 mg (n = 24)) was 4 (17) No. (%) and the Headache (healthy male subjects [4]; pregabalin 150 mg (n = 24)) was 0 No. (%). For the same molecule, the Nausea (healthy male subjects [4]; pregabalin 150 mg (n = 24)) was 1 (4) No. (%), the “Serious TEAE” value (healthy male subjects [4]; pregabalin 150 mg (n = 24)) was 0 No. (%) and the Somnolence (healthy male subjects [4]; pregabalin 150 mg (n = 24)) was 1 (4) No. (%). For the same molecule, the Vertigo (healthy male subjects [4]; pregabalin 150 mg (n = 24)) was 3 (13) No. (%), the “Reductions in PtP amplitudes of LEPs maintained postdose” value (healthy male subjects [5]) was “more than six hours” and the “Start of reductions in PtP amplitudes of LEPs” value (healthy male subjects [5]) was “one to two hours postadministration”.
